# Experimental data from ChEMBL document CHEMBL1250501, “Anti-tubercular agents. Part 5: synthesis and biological evaluation of benzothiadiazine 1,1-dioxide based congeners” (Eur J Med Chem, 2010).
# Activity calls are given as the source filed them. The rule behind the calls is not given here.
# Assays:
# Format in all cases: functional
# [1] = system: Escherichia coli; assay: Antibacterial activity against Escherichia coli at 100 ug/ml after 18 hrs by cup plate method; details: for zone of inhibition at 100 µg/mL: read-out: DIZ
# Procedure, shortened: (§1)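 Agar well diffusion on Mueller-Hinton agar. Inoculum was adjusted to a 0.5 McFarland standard (about […] × 10⁸ CFU/mL) and swabbed over the plate three times, rotating about 60° each time, then the rim was swabbed. Compounds in DMSO went into duplicate 6 mm wells. Plates were incubated at 37 °C for 18 h and inhibition zone diameter read to the nearest mm. DMSO negative control; streptomycin and ciprofloxacin positive controls.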
# [2] = system: Candida albicans; assay: Antifungal activity against Candida albicans MTCC 227 at 100 ug/ml after 48 hrs by cup plate method; details: MTCC 227, 48 h, read-out: IZ
# Procedure, shortened: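 Agar well (cup plate) diffusion on potato dextrose agar 39 g/L, with compounds dissolved in DMSO. Plates were incubated at 28 ± 2 °C for 48 h and inhibition zones measured to the nearest mm. Three replicates per treatment. Amphotericin B positive control; solvent control included.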
# [3] = system: Klebsiella pneumoniae; assay: Antibacterial activity against Klebsiella pneumoniae at 50 ug/ml after 18 hrs by cup plate method; procedure, shortened: as §1
# [4] = system: Staphylococcus epidermidis; assay: Antibacterial activity against Staphylococcus epidermidis at 50 ug/ml after 18 hrs by cup plate method; details: for zone of inhibition at 50 µg/mL: read-out: DIZ; procedure, shortened: as §1
# [5] = system: Klebsiella pneumoniae; assay: Antibacterial activity against Klebsiella pneumoniae at 100 ug/ml after 18 hrs by cup plate method; details: for zone of inhibition at 100 µg/mL: read-out: DIZ; procedure, shortened: as §1
# [6] = system: Mycobacterium tuberculosis; assay: Antimycobacterial activity against Mycobacterium tuberculosis H37Rv after 3 to 4 weeks by broth microdilution assay
# Procedure, shortened: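 MIC by broth microdilution on compounds active in a single-concentration primary screen. Plates incubated 3–4 weeks at 37 °C in a CO₂ incubator. Wells read visually for absence of growth turbidity.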
# [7] = system: Candida albicans; assay: Antifungal activity against Candida albicans MTCC 227 at 50 ug/ml after 48 hrs by cup plate method
# Procedure, shortened: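 Agar well (cup plate) diffusion on potato dextrose agar 39 g/L. Compounds dissolved in DMSO and loaded into 6 mm wells. Incubated at 28 ± 2 °C for 48 h. Inhibition zone diameter measured to the nearest millimetre, three replicates per treatment. DMSO solvent as negative control, amphotericin B as positive control.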
# [8] = system: Staphylococcus aureus; assay: Antibacterial activity against Staphylococcus aureus at 50 ug/ml after 18 hrs by cup plate method; details: for zone of inhibition at 50 µg/mL: read-out: DIZ; procedure, shortened: as §1
# [9] = system: Pseudomonas aeruginosa; assay: Antibacterial activity against Pseudomonas aeruginosa at 50 ug/ml after 18 hrs by cup plate method; details: for zone of inhibition at 50 µg/mL: read-out: DIZ; procedure, shortened: as §1
# [10] = system: Staphylococcus aureus; assay: Antibacterial activity against Staphylococcus aureus at 100 ug/ml after 18 hrs by cup plate method; details: for zone of inhibition at 100 µg/mL: read-out: DIZ; procedure, shortened: as §1
# [11] = system: Bacillus subtilis; assay: Antibacterial activity against Bacillus subtilis at 100 ug/ml after 18 hrs by cup plate method; details: for zone of inhibition at 100 µg/mL: read-out: DIZ; procedure, shortened: as §1
# [12] = system: Escherichia coli; assay: Antibacterial activity against Escherichia coli at 50 ug/ml after 18 hrs by cup plate method; details: for zone of inhibition at 50 µg/mL: read-out: DIZ; procedure, shortened: as §1
# [13] = system: Staphylococcus epidermidis; assay: Antibacterial activity against Staphylococcus epidermidis at 100 ug/ml after 18 hrs by cup plate method; details: for zone of inhibition at 100 µg/mL: read-out: DIZ; procedure, shortened: as §1
# [14] = system: Pseudomonas aeruginosa; assay: Antibacterial activity against Pseudomonas aeruginosa at 100 ug/ml after 18 hrs by cup plate method; details: for zone of inhibition at 100 µg/mL: read-out: DIZ; procedure, shortened: as §1
# [15] = system: Bacillus subtilis; assay: Antibacterial activity against Bacillus subtilis at 50 ug/ml after 18 hrs by cup plate method; procedure, shortened: as §1
SMILES,zone of inhibition at 100 µg/mL [2],diameter of the inhibition zone (DIZ) [3],diameter of the inhibition zone (DIZ) [4],MIC [6],inhibition zone (IZ) [7],diameter of the inhibition zone (DIZ) [9],diameter of the inhibition zone (DIZ) [12],diameter of the inhibition zone (DIZ) [15],zone of inhibition at 100 µg/mL [1],zone of inhibition at 50 µg/mL [4],zone of inhibition at 100 µg/mL [5],zone of inhibition at 50 µg/mL [8],zone of inhibition at 100 µg/mL [10],zone of inhibition at 100 µg/mL [11],zone of inhibition at 100 µg/mL [13],zone of inhibition at 100 µg/mL [14],zone of inhibition at 50 µg/mL [9],zone of inhibition at 50 µg/mL [12],also measured
CCN1C(N2CCN(C(=O)c3ccc([N+](=O)[O-])o3)CC2)=NS(=O)(=O)c2ccccc21,10 mm,inactive,inactive,> 16 µg/mL,inactive,inactive,inactive,inactive,–,–,–,–,–,–,–,–,–,–,diameter of the inhibition zone (DIZ) [1]: inactive; diameter of the inhibition zone (DIZ) [5]: inactive; diameter of the inhibition zone (DIZ) [8]: inactive; diameter of the inhibition zone (DIZ) [10]: inactive; diameter of the inhibition zone (DIZ) [11]: inactive; diameter of the inhibition zone (DIZ) [13]: inactive; diameter of the inhibition zone (DIZ) [14]: inactive
CN1C(N2CCN(Cc3ccc([N+](=O)[O-])s3)CC2)=NS(=O)(=O)c2ccccc21,17 mm,inactive,–,> 16 µg/mL,inactive,inactive,inactive,inactive,16 mm,14 mm,12 mm,10 mm,12 mm,18 mm,16 mm,13 mm,–,–,–
O=[N+]([O-])c1ccc(CN2CCN(C3=NS(=O)(=O)c4ccccc4N3c3ccccc3)CC2)o1,11 mm,inactive,–,2 µg/mL,inactive,–,–,inactive,20 mm,15 mm,15 mm,14 mm,15 mm,19 mm,20 mm,15 mm,10 mm,14 mm,–
O=[N+]([O-])c1ccc(CN2CCN(C3=NS(=O)(=O)c4ccccc4N3c3ccccc3)CC2)s1,12 mm,inactive,inactive,> 16 µg/mL,inactive,inactive,inactive,inactive,16 mm,–,13 mm,9 mm,12 mm,14 mm,14 mm,12 mm,–,–,–
CCN1C(N2CCN(Cc3ccc([N+](=O)[O-])s3)CC2)=NS(=O)(=O)c2ccccc21,14 mm,inactive,–,4 µg/mL,inactive,inactive,inactive,inactive,15 mm,12 mm,14 mm,10 mm,11 mm,16 mm,18 mm,11 mm,–,–,–
CN[C@@H]1[C@H](O[C@H]2[C@H](O[C@H]3[C@H](O)[C@@H](O)[C@H](N=C(N)N)[C@@H](O)[C@@H]3N=C(N)N)O[C@@H](C)[C@]2(O)C=O)O[C@@H](CO)[C@H](O)[C@H]1O [STREPTOMYCIN],–,–,–,–,inactive,–,–,–,–,18 mm,–,22 mm,–,–,–,–,29 mm,21 mm,zone of inhibition at 50 µg/mL ([3]; read-out: DIZ): 22 mm; zone of inhibition at 50 µg/mL ([15]; read-out: DIZ): 17 mm
